18 compounds from paper PMC10286757 (Chemmedchem, 2022) can be followed below.

What is called viability is a read-out of living cells in per cent, often relative to untreated cells. Broadly, the IC50 is the concentration needed to halve the response being measured.

Data set [1] in a line: HeLa cell cytotoxicity assay. The format is cell-based. The settings on record: human, HeLa cells. Summed up:
(§1)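 HeLa cells were seeded at 2×10^4 per well in DMEM with 10 % FBS, 2 mM L-glutamine and antibiotics, then held overnight at 37 °C in 5 % CO2. Test compound was added to a final 20 μM for 48 h. Resazurin was then added to a final 50 μM for 4 h, and resorufin fluorescence was read at Ex560/Em590. Cell-free background was subtracted and results expressed as % viability against untreated wells.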

Data set [2] deals with Plasmodium falciparum strain 3D7. The experiment in a line: parasite lactate dehydrogenase. The data set is classed as cell-based. Particulars: for antiplasmodial activity in vitro (in words): Pf 3D7, pLDH assay, low micromolar range; for viability at 20 µM / IC50: Plasmodium falciparum, 3D7, 48 h; for viability at 20 µM: read-out: Pf 3D7 % cell viability at 20 μM; for IC50: read-out: Pf 3D7 IC50.

In a further data set the target is T1, PfCDPK4 (Plasmodium falciparum, UniProt Q8IBS5).
T1 sequence (Q8IBS5 1-528): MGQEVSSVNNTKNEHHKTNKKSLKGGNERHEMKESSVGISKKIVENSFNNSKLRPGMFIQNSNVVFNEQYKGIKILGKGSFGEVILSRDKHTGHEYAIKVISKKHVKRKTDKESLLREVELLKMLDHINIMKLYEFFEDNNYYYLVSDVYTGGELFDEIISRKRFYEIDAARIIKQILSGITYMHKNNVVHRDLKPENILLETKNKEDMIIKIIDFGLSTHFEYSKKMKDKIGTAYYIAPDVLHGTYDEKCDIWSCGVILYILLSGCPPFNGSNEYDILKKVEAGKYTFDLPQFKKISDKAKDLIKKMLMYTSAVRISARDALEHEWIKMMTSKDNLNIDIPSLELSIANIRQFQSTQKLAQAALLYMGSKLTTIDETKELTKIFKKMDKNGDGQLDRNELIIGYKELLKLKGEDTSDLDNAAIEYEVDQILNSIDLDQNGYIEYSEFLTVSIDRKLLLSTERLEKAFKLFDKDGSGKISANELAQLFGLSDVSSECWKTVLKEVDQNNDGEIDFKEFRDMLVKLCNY
The experiment in a line: Kinase Glo luciferase enzyme activity assay, recombinant PfCDPK4. The format is biochemical. Summed up: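 Recombinant PfCDPK4 was expressed in Rosetta E. coli at 20 °C by auto-induction, then purified by IMAC and size exclusion. The enzyme was used at 180 nM with 40 μM Syntide-2 and serial inhibitor dilutions in 20 mM HEPES pH 7.5, 0.1 % BSA, 10 mM MgCl2, ±1 mM CaCl2, 1 mM EGTA. Reactions were started with 10 μM ATP and run 90 min at 30 °C. Remaining ATP was read by Kinase-Glo luminescence, with positive and DMSO controls on each plate.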
(Kinase-Glo reads ATP consumption through a luciferase reaction.)

For a further data set, the system named is HeLa cells. The experiment in a line: HeLa cell cytotoxicity assay. The settings on record: single concentration 20 μM. The format is cell-based. In a few lines:
as §1

With `COc1ccc(-c2cn(CC3CCN(C(C)=O)CC3)c3ncnc(N)c23)cc1OC` [2 j, 1‐{4‐[(4‐Amino‐5‐(3,4‐dimethoxyphenyl)‐7H‐pyrrolo[2,3‐d]pyrimidin‐7‐yl)methyl]piperidin‐1‐yl}ethanone], in data set [1], the viability at 48 h, 20 µM worked out at 79.3 ± 0.8%. Also, in data set [2], the “antiplasmodial activity in vitro (in words)” value (“antiplasmodial activity” below) is “moderate antiplasmodial activity”, the viability at 20 µM was found to be 2.8 ± 3.9% and the IC50 was 12.1 ± 11.4 µM. The IC50 on PfCDPK4 was over 2 µM.

In the case of `COc1ccc2cc(-c3cn(CC4CCN(C(C)=O)CC4)c4ncnc(N)c34)ccc2c1` [2 f, 1‐{4‐[(4‐Amino‐5‐(2‐methoxynaphthalen‐6‐yl)‐7H‐pyrrolo[2,3‐d]pyrimidin‐7‐yl)methyl]piperidin‐1‐yl}ethanone], the viability at 48 h, 20 µM in data set [1] was found to be 92.1 ± 3.1%. Further, the viability at 20 µM in data set [2] stood at 35.3 ± 2.2%. The IC50 on PfCDPK4 worked out at 0.21 ± 0.068 µM.

As for `COc1ccc(-c2cn(CCC3CCN(C(=O)OC(C)(C)C)CC3)c3ncnc(N)c23)cc1OC` [2 l, tert ‐Butyl 4‐{2‐[4‐amino‐5‐(3,4‐dimethoxyphenyl)‐7H‐pyrrolo[2,3‐d]pyrimidin‐7‐yl]ethyl}piperidine‐1‐carboxylate], the viability at 48 h, 20 µM in data set [1] came to 82.4 ± 1.4%. For the same compound, the viability at 20 µM in data set [2] was 66.8 ± 3.9%. Also, the IC50 at PfCDPK4 was over 2 µM.

With `CCOc1ccc2cc(-c3cn(CC4CC4)c4ncnc(N)c34)ccc2c1` [2 b, 7‐(Cyclopropylmethyl)‐5‐(2‐ethoxynaphthalen‐6‐yl)‐7H‐pyrrolo[2,3‐d]pyrimidin‐4‐amine], in data set [1], the viability at 48 h, 20 µM is 79.8 ± 3.3%. Further, in data set [2], the “antiplasmodial activity” value is given as “moderate antiplasmodial activity”, the viability at 20 µM was found to be 24.1 ± 3.8% and the IC50 was 18.7 ± 0.8 µM. The IC50 on PfCDPK4 turned out to be 0.369 ± 0.138 µM.

Consider `COc1ccccc1-c1cn(Cc2ccccc2)c2ncnc(N)c12` [2 p, 7‐Benzyl‐5‐(2‐methoxyphenyl)‐7H‐pyrrolo[2,3‐d]pyrimidin‐4‐amine], for which the viability at 48 h, 20 µM in data set [1] was found to be 97 ± 12.5%. Also, the viability at 20 µM in data set [2] is 72.4 ± 13.3%.

For `COc1ccccc1-c1cn(CCN2CCOCC2)c2ncnc(N)c12` [2 n, 5‐(2‐Methoxyphenyl)‐7‐(2‐morpholinoethyl)‐7H‐pyrrolo[2,3‐d]pyrimidin‐4‐amine], the viability at 48 h, 20 µM in data set [1] amounted to 112 ± 2.8%. Moreover, in data set [2], the viability at 20 µM is 95 ± 1%. The IC50 at PfCDPK4 was over 2 µM.

Take `CCOc1ccc2cc(-c3cn(CC4CCN(C(C)=O)CC4)c4ncnc(N)c34)ccc2c1` [2 g, 1‐{4‐[(4‐Amino‐5‐(2‐ethoxynaphthalen‐6‐yl)‐7H‐pyrrolo[2,3‐d]pyrimidin‐7‐yl)methyl]piperidin‐1‐yl}ethanone]: in data set [1], the viability at 48 h, 20 µM turned out to be 92.8 ± 5.7%. Also, in data set [2], the “antiplasmodial activity” value was “moderate antiplasmodial activity”, the viability at 20 µM was 9.3 ± 1.6% and the IC50 was found to be 14.2 ± 1.7 µM. Also, at PfCDPK4, the IC50 came to 0.53 ± 0.185 µM.

With `CCOc1ccc2cc(-c3cn(CCN4CCOCC4)c4ncnc(N)c34)ccc2c1` [2 m, 5‐(2‐Ethoxynaphthalen‐6‐yl)‐7‐(2‐morpholinoethyl)‐7H‐pyrrolo[2,3‐d]pyrimidin‐4‐amine], the viability at 48 h, 20 µM in data set [1] stood at 47 ± 7%. In the data set with HeLa cells, the “cytotoxicity in vitro in HeLa cell assay (in words)” value was “moderate cytotoxicity”. For the same compound, in data set [2], the “antiplasmodial activity” value is given as “moderate antiplasmodial activity”, the viability at 20 µM came to 12 ± 2.6% and the IC50 was determined as 8.2 ± 3.1 µM.

For the compound `CCOCCOc1ccc2cc(-c3cn(CC4CC4)c4ncnc(N)c34)ccc2c1` [2 c, 5‐[2‐(2‐Ethoxyethoxy)naphthalen‐6‐yl]‐7‐(cyclopropylmethyl)‐7H‐pyrrolo[2,3‐d]pyrimidin‐4‐amine], the viability at 48 h, 20 µM in data set [1] was determined as 73 ± 4.1%. In addition, the viability at 20 µM in data set [2] came to 93.1 ± 1.4%.

As for `COc1ccc(-c2cn(Cc3ccccc3)c3ncnc(N)c23)cc1OC` [2 q, 7‐Benzyl‐5‐(3,4‐dimethoxyphenyl)‐7H‐pyrrolo[2,3‐d]pyrimidin‐4‐amine], in data set [1], the viability at 48 h, 20 µM came to 95.4 ± 0.5%. Besides, the viability at 20 µM in data set [2] amounted to 110 ± 4.2%.

`COc1ccc2cc(-c3cn(CC4CC4)c4ncnc(N)c34)ccc2c1` [2 a, 7‐(Cyclopropylmethyl)‐5‐(2‐methoxynaphthalen‐6‐yl)‐7H‐pyrrolo[2,3‐d]pyrimidin‐4‐amine]: the viability at 48 h, 20 µM in data set [1] was 93.6 ± 7.1%. Also, the viability at 20 µM in data set [2] was determined as 103 ± 8%.

On to `COc1ccc(-c2cn(CC3CC3)c3ncnc(N)c23)cc1OC` [2 e, 7‐(Cyclopropylmethyl)‐5‐(3,4‐dimethoxyphenyl)‐7H‐pyrrolo[2,3‐d]pyrimidin‐4‐amine], for which, in data set [1], the viability at 48 h, 20 µM turned out to be 88.8 ± 0.7%. For the same compound, in data set [2], the viability at 20 µM turned out to be 110 ± 10.9%. Further, the IC50 at PfCDPK4 was over 2 µM.

Regarding `CCN(CC)CCCC(C)Nc1ccnc2cc(Cl)ccc12` (stereo not shown) [Chloroquine, reference compound], in data set [2], the IC50 was 0.015 µM.

In the case of `CCOCCOc1ccc2cc(-c3cn(CC4CCN(C(C)=O)CC4)c4ncnc(N)c34)ccc2c1` [2 h, 1‐{4‐{[5‐(2‐(2‐Ethoxyethoxy)naphthalen‐6‐yl)‐4‐amino‐7H‐pyrrolo[2,3‐d]pyrimidin‐7‐yl]methyl}piperidin‐1‐yl}ethanone], the viability at 48 h, 20 µM in data set [1] turned out to be 94.4 ± 9.3%. Besides, the viability at 20 µM in data set [2] is 62.2 ± 9%. Also, the IC50 on PfCDPK4 was over 2 µM.

As for `COc1ccccc1-c1cn(CC2CCN(C(C)=O)CC2)c2ncnc(N)c12` [2 i, 1‐{4‐[(4‐Amino‐5‐(2‐methoxyphenyl)‐7H‐pyrrolo[2,3‐d]pyrimidin‐7‐yl)methyl]piperidin‐1‐yl}ethanone], the viability at 48 h, 20 µM in data set [1] amounted to 93.3 ± 3.2%. For the same compound, the viability at 20 µM in data set [2] turned out to be 121 ± 8.6%. The IC50 on PfCDPK4 is over 2 µM.

For the compound `COc1ccccc1-c1cn(CC2CC2)c2ncnc(N)c12` [2 d, 7‐(Cyclopropylmethyl)‐5‐(2‐methoxyphenyl)‐7H‐pyrrolo[2,3‐d]pyrimidin‐4‐amine], the viability at 48 h, 20 µM in data set [1] is 63.8 ± 1.5%. Also, the viability at 20 µM in data set [2] came to 107 ± 6%. Besides, on PfCDPK4, the IC50 was over 2 µM.

Consider `COc1ccc(-c2cn(CCN3CCOCC3)c3ncnc(N)c23)cc1OC` [2 o, 5‐(3,4‐Dimethoxyphenyl)‐7‐(2‐morpholinoethyl)‐7H‐pyrrolo[2,3‐d]pyrimidin‐4‐amine], for which the viability at 48 h, 20 µM in data set [1] was 88 ± 11.8%. For the same compound, the viability at 20 µM in data set [2] is 57 ± 6.6%. For the same compound, at PfCDPK4, the IC50 was over 2 µM.

For `COc1ccccc1-c1cn(CCC2CCN(C(=O)OC(C)(C)C)CC2)c2ncnc(N)c12` [2 k, tert ‐Butyl 4‐{2‐[4‐amino‐5‐(2‐methoxyphenyl)‐7H‐pyrrolo[2,3‐d]pyrimidin‐7‐yl]ethyl}piperidine‐1‐carboxylate], in data set [1], the viability at 48 h, 20 µM worked out at 78.9 ± 0.1%. For the same compound, the viability at 20 µM in data set [2] worked out at 62 ± 2.1%.
